Bioassay records from PubChem.
The list is not random: actives were taken first. Their share in the collection is about 2.2%.
VIM-2 inhibitor = blocks Pseudomonas aeruginosa VIM-2 metallo-beta-lactamase; purified VIM-2, nitrocefin hydrolysis, epi-absorbance fluorescence; AID 1527; 0.89% of 290,000 active; inhibition, % at 5.6 µM;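 active = inhibition above the mean of all tested compounds plus 3 SD, cutoff set per screening run, cut at about 7.5% in these data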;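 also: red hydrolysis product quenches plate fluorescence so inhibitors raise well fluorescence; 0% = enzyme with DMSO and 100% = DMSO without enzyme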
IMP-1 inhibitor = inhibitors of Pseudomonas aeruginosa IMP-1 metallo-beta-lactamase. purified IMP-1, nitrocefin hydrolysis, epi-absorbance fluorescence. inhibition, % at 5.6 µM. 0.45% of 290,000 active;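 active = inhibition above the mean plus 3 SD of all compounds in the same screening run, cut at about 4.5% in these data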;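 also: 0% = IMP-1 with DMSO and 100% = DMSO wells lacking enzyme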
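Assay system: purified recombinant IMP-1 beta-lactamase. Input: IMP-1 0.2 nM before substrate addition. Buffer or medium: Zinc- and detergent-supplemented HEPES buffer, pH 7.1. Schedule: 25 °C, 15 min preincubation, 25 min reaction. Signal: Epi-absorbance fluorescence, 480 nm excitation, 530 nm emission. Evaluation: percent inhibition from optical density relative to buffer-blank wells.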
eIF4H inh = inhibitors of RNA binding by human eIF4H | 0.94% of 290,000 active | eIF4H fluorescence polarization binding assay | Q15056 | inhibition, % at 35 µM;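 also: calls also rest on retests at 20 µM and on dose response follow-up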
PABP1 MLLE inh = inhibitors of microRNA-mediated deadenylation, human PABP1 MLLE binding. P11940. GST-MLLE / FITC-PAM2 fluorescence polarization. inhibition, % at 20 µM. 0.36% of 360,000 active; in the data active = inhibition above about 35%, passing the limit was not always enough;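 also: plate controls were DMSO wells with GST-MLLE for no effect and wells lacking GST-MLLE protein for full effect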
Target sequence (P11940 whole entry, looked up): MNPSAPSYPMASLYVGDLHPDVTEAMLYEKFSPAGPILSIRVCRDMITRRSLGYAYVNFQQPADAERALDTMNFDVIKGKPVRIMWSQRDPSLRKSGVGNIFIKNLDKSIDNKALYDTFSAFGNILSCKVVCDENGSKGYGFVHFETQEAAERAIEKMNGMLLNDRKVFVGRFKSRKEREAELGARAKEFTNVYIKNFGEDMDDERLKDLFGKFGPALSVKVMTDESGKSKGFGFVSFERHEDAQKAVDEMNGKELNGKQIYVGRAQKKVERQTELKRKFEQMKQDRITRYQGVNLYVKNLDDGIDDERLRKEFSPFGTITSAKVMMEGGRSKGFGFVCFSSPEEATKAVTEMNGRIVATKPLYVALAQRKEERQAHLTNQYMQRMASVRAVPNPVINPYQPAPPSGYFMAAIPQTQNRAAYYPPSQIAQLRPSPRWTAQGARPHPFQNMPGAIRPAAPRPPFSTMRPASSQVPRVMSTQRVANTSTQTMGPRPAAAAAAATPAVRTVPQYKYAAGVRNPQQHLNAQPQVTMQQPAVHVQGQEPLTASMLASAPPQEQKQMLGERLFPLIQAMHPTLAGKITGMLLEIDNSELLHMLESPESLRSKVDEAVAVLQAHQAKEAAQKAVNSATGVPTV
PABP FP inh = PABP-poly(A) binding inhibition. PABP-poly(A) RNA binding, fluorescence polarization. calls only at 35 µM. 1% of 290,000 active. AID 2014;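 also: calls also rest on retests at 20 µM and on dose response follow-up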
The depositor's hits bear a star; i = inactive; ? = inconclusive; . = not tested or not shown; + = active, no number. Unless noted, no rule for the calls is given here.

SMILES | VIM-2 inhibitor | IMP-1 inhibitor | eIF4H inh | PABP1 MLLE inh | PABP FP inh
COc1cc2c(ccc3cc(OC)c(OC)c(O)c32)cc1O | . | . | 74* | 9 | +
CCC/C(=N\NC(=O)c1ccco1)c1ccc(Cl)s1 | -3 | -3 | 7 | -11 | i
O=C(O)c1ccc2nc(-c3ccco3)c(-c3ccco3)nc2c1 | 1 | 1 | 98* | 50* | +
CC1=C(C(=O)N(C)C)CC(CC(=O)NC2CCCC2)C(=O)N1Cc1ccccc1 (stereo unspecified) | . | . | . | 2 | .
COc1ccccc1N(CC(=O)NCCSCc1cccc(C)c1)S(=O)(=O)c1ccccc1 | -1 | -1 | -9 | -10 | i
Cc1ccc(-c2noc(CN(C)C(=O)c3ccc(Br)o3)n2)cc1 | . | . | . | -5 | .
Cn1c(=O)c2c(ncn2CC(=O)Nc2cccc(S(=O)(=O)Nc3ccccc3F)c2)n(C)c1=O | 0 | -2 | -14 | 45* | i
COC(=O)C(=Cc1ccncc1)c1cccc2ccccc12 | . | . | . | -6 | .
CCCCC(=O)Nc1ccc2c(c1)nc(CCN1CCN(c3ccccn3)CC1)n2C | 2 | -3 | -1 | -3 | i
CCOC(=O)c1ccccc1NC(=O)COC(=O)c1ccc(OCC(=O)N2CCOCC2)c(OCC)c1 | . | . | . | -14 | .
O=S(=O)(c1ccc2ccccc2c1)N1CCN(CCO)CC1 | -3 | -1 | -2 | -1 | i
O=C1c2ccccc2-c2onc3c(Oc4ccccc4)cc(O)c1c23 | -4 | -4 | 85* | . | +
CC(=O)c1cccc(Nc2cc(C)nc3c(C)cc(C)cc23)c1 | 10* | -3 | 2 | -5 | i
CNCc1cc(C)n(-c2cc(S(=O)(=O)N3CCOCC3)ccc2N2CCCC2)c1C | . | . | . | -14 | .
O=C(NN=C1CCN(Cc2ccccc2)CC1)c1ccccc1O | -4 | -3 | -7 | 3 | i
Cc1ccc(NC(=O)Cn2cncc2-c2ccc([N+](=O)[O-])cc2)cc1C | -2 | 12* | 0 | -11 | i
CN1CCc2c(sc(/N=C/c3ccco3)c2C(N)=O)C1 | -3 | -3 | 68* | 3 | +
Cc1ccc(C2CC2C(=O)NNC(=S)Nc2ccc(Cl)cc2)cc1 (stereo unspecified) | -5 | -4 | 14 | 44* | i
CCOc1ccc(-n2c(SCC(=O)c3c(N)n(C)c(=O)n(C)c3=O)nnc2-c2cccnc2)cc1 | -1 | -1 | 4 | -11 | i
CC1(C)OC2OC3C(CNCCO)OC(c4ccccc4)OC3C2O1 (stereo unspecified) | . | . | . | 11 | .
NC(=O)C1CCN(C(=O)c2ccco2)CC1 | -1 | -1 | 2 | 11 | i
Cn1nc(-c2ccc(C(=O)NCCO)cc2)c2ccccc2c1=O | 10* | -1 | 5 | 9 | i
Cc1ccnc(NC(=O)CCCc2ccccc2)c1 | -3 | -1 | 1 | 4 | i
CSc1ncccc1C(=O)NCC(c1cccs1)N1CCOCC1 (stereo unspecified) | . | . | . | -1 | .
Cc1ccc(NC(=O)CCSc2nnc(-c3ccco3)o2)cc1 | 0 | -2 | 2 | 8 | i
SMILES | VIM-2 inhibitor | IMP-1 inhibitor | eIF4H inh | PABP1 MLLE inh | PABP FP inh
COC(=O)[C@]1(C)CCC[C@@]2(C)C3CC[C@@]4(C)C[C@]3(CCC21)CC(=O)N4Cc1ccc(OC)cc1 (stereo partly specified) | . | . | . | -3 | .
O=C(Cc1ccccc1)N/N=C/c1ccc(OC(=O)/C=C\c2ccco2)cc1 | 0 | -1 | 106 | 0 | i
N=c1n(CCN2CCCC2)c2ccccc2n1CC(O)c1ccco1 (stereo unspecified) | -1 | -3 | 17 | 44* | i
CC(CS(=O)(=O)c1ccc2c(c1)NC(=O)CS2)C(=O)NCc1ccccc1Cl (stereo unspecified) | -3 | 9.2* | 67 | -28 | +
O=C(Nc1ccccc1)c1sc(N2CCOCC2)nc1-c1ccccc1 | 2 | 3 | + | -2 | +
Cc1ccc(-c2c(C)c(-c3ccc(F)cc3)nc(N)c2C#N)o1 | 0 | 4 | 76* | 1 | +
N=c1c(C(=O)NCCN2CCOCC2)cc2c(=O)n3ccccc3nc2n1Cc1ccc(F)cc1 | 8.1* | -4 | 4 | -9 | i
O=C(Nc1ccccn1)c1cc2ccccc2cc1O | 0 | -2 | 10 | 14 | i
C/C(=N\NC(N)=O)c1ccc(-n2ccnc2)cc1 | 2 | -1 | -10 | 13 | i
CC(=O)Nc1ccc(SCC(=O)NC(=O)c2ccc(S(=O)(=O)N(C)C)cc2)cc1 | . | . | . | 40* | .
O=C(CSc1nc2[nH]ncc2c(=O)[nH]1)Nc1nccs1 | -2 | -2 | + | . | +
Cn1c(C(=O)Nc2ccccc2)cc2sccc21 | -1 | -1 | -14 | 4 | i
Cc1cc(C)n2c3c(c(C#N)c2n1)CCCC3 | 7.7* | -8 | -8 | 19 | i
O=C(/C=C/c1ccco1)NC(=S)NNC(=O)c1ccco1 | -2 | -3 | 92 | 7 | +
CCOc1ccc(N2CC(C(=O)Nc3ccc(OC)c(S(=O)(=O)N4CCCCC4)c3)CC2=O)cc1 (stereo unspecified) | -2 | -2 | 3 | -22 | +
CC(C)CS(=O)(=O)C1=NN2C(=N)/C(=C\c3ccc(OC(=O)c4ccco4)cc3)C(=O)N=C2S1 | -3 | 0 | 66* | -20 | +
COC(=O)c1ccccc1NC(=S)NC(=O)c1ccccc1 | -1 | 4.7* | 0 | 14 | i
O=C(NC1CCCCC1)C(c1ccc(O)c(O)c1)N(C(=O)Cn1nnc2ccccc21)c1cccc(O)c1 (stereo unspecified) | 1 | 11* | 3 | 9 | i
O=C(O)C1C2CCC(CC2)C1C(=O)N1CCN(Cc2ccc(F)cc2)CC1 (stereo unspecified) | 0 | 15* | -1 | -21 | i
O=c1c2[nH]c3ccc(Br)cc3c2ncn1CCCn1ccnc1 | 5 | 5.9* | -11 | 15 | i
NC(=O)c1c(NC(=O)Cn2nc(C(=O)O)c3ccccc3c2=O)sc2c1CCC2 | -2 | -3 | ? | -1 | +
Cc1cccc(C)c1NC(=O)Cn1cnc2c(=O)n(C)c(=O)n(C)c21 | 2 | 0 | -17 | 0 | i
Clc1ccc(NCc2cccnc2)cc1 | -2 | -3 | -4 | -17 | i
O=C(N/N=C/c1ccc(OC(=O)c2ccc(Br)cc2)cc1)c1ccncc1 | -3 | 7.6* | 79* | -6 | i
O=C(CN1CCN(c2ccc(F)cc2)CC1)Nc1ccccc1[N+](=O)[O-] | -1 | -2 | 60* | 17 | +
O=C1/C(=C\c2ccc(O)cc2)SC(=S)N1c1cccnc1 | 1 | 1 | -20 | -32 | i
N=c1c(C(=O)NCc2ccccc2)cc2c(=O)n3ccccc3nc2n1Cc1ccco1 | 0 | 3 | 84* | 4 | +
COc1ccc(CNC(=O)C2CCN(S(=O)(=O)N3CCC(C)CC3)CC2)c(OC)c1 | . | . | . | 13 | .
COc1cc2c(C#N)c(N3CCN(C)CC3)nc(N)c2c(N)n1 | 3 | -4 | 105* | 3 | +
